Experimental data gathered from unrelated publications.
Lines come from different studies, so protocols differ.
PCNA: Proliferating cell nuclear antigen (PCNA, Homo sapiens, UniProt P12004)
CYP1B1: Cytochrome P450 1B1 (CYP1B1, Homo sapiens, UniProt Q16678)
F10 trypsin-like site: Coagulation factor X, trypsin-like site (F10, Homo sapiens, UniProt P00742)
Ntsr1: Neurotensin receptor type 1 (Ntsr1, Rattus norvegicus, UniProt P20789)
ADRB2: Beta-2 adrenergic receptor (ADRB2, Homo sapiens, UniProt P07550)
MMP2: 72 kDa type IV collagenase (MMP2, Homo sapiens, UniProt P08253)

`NCC(O)c1cc(O)c(O)cc1F` (centres unmarked) gave a Ki of 5450 µM (Beta-2 adrenergic receptor (ADRB2, Homo sapiens, UniProt P07550, N293A); ligand displacement, radioligand; cell membranes).
For `CCOC(=O)C(CC)(CCCSCCOCCOCCOCCOCCNC(=O)OC(C)(C)C)NC(=O)c1ccc(C2CC2)c(Cc2ccc(F)cc2)n1` (centres unmarked), the EC50 was 0.013 µM (Cannabinoid receptor 2 (CNR2, Homo sapiens, UniProt P34972); cAMP, agonist).
`CC[C@H](C)[C@H](NC(=O)[C@H](CCCCN)NC(=O)[C@H](CO)NC(=O)[C@H](CC(=O)O)NC(=O)[C@H](CCCCN)NC(=O)[C@H](CCCCN)NC(=O)CNC(=O)[C@H](Cc1c[nH]cn1)NC(=O)[C@@H](N)CCC(N)=O)C(=O)N[C@H](C(=O)N[C@@H](CC(=O)O)C(=O)N[C@@H](Cc1c[nH]cn1)C(=O)N[C@@H](Cc1ccccc1)C(=O)N[C@@H](CCSC)C(=O)N[C@@H](C)C(=O)N[C@@H](CC(C)C)C(=O)N1CCC[C@H]1C(=O)N[C@@H](CCCCN)C(=O)N[C@@H](C)C(=O)O)[C@@H](C)O` gave a Kd of 4.27 µM (PCNA; binding, ITC; pH 7.4).
For `c1ccc2c(c1)-c1cccc3cccc-2c13`, the Kd was 1.6 µM (CYP1B1; binding, absorbance; pH 7.4).
`CC(C)(C)[C@H](NC(=O)[C@H](CCONC(=N)N)NC(=O)Cc1ccc(CNC(=N)N)cc1)C(=O)N[C@@H](CCCCN)C(=O)NCc1ccc(C(=N)N)cc1` has a Ki of 26 µM (F10 trypsin-like site; enzyme activity, inhibitor; pH 8).
With `O=C(N[C@H]1COC(=O)[C@@H](NC(=O)c2cccc(O)c2[O-])COC(=O)[C@@H](NC(=O)c2cccc(O)c2[O-])COC1=O)c1cccc(O)c1[O-].[Fe+3]` the Kd was 0.00015 µM (Neutrophil gelatinase-associated lipocalin (LCN2, Homo sapiens, UniProt P80188, C107S); binding, fluorescence; pH 5.5).
With `NCC(O)c1ccc(O)c(O)c1F` (centres unmarked) the Ki was 216 µM (Beta-2 adrenergic receptor (ADRB2, Homo sapiens, UniProt P07550, N293F); ligand displacement, radioligand; cell membranes).
The Kb of `COc1cccc(OC)c1-c1cc(C(=O)NC2(C(=O)O)CCCCC2)nn1-c1ccc(F)cc1` is reported as greater than 10 µM (Ntsr1; calcium signal, antagonist, fluorescence).
`CC(C)=CCc1c(O)cc2c(c1O)C(=O)C[C@@H](c1ccc(O)cc1)O2` has a Ki of 0.23 µM (CYP1B1; enzyme activity, inhibitor, fluorescence; 15 min, pH 7.4).
`COc1ccc(-c2cc(C(=O)N[C@H](C(=O)O)C3CCCCC3)nn2-c2ccnc3cc(Cl)ccc23)c(OC)c1` gave a Kb of greater than 10 µM (Ntsr1; calcium signal, antagonist, fluorescence).
`CC(C)(C)[C@H](NC(=O)[C@H](CCCNC(=N)N)NC(=O)Cc1ccc(CNC(=N)N)cc1)C(=O)N[C@@H](CCCNC(=N)N)C(=O)NCc1ccc(C(=N)N)cc1` has a Ki of 7.1 µM (F10 trypsin-like site; enzyme activity, inhibitor; pH 8).
With `COc1cc(N)c(Cl)cc1C(=O)NC1CN2CCC1CC2` (centres unmarked) the IC50 was 244 µM (ADRB2; ligand displacement, radioligand; cell membranes).
`CCC#CCOc1ccc(S(=O)(=O)CC2CS2)cc1` (racemic) has an IC50 of 14 µM (MMP2; enzyme activity, inhibitor, fluorescence).
With `CC[C@H](C)[C@H](NC(=O)[C@H](CCCCN)NC(=O)[C@H](CO)NC(=O)[C@H](CC(=O)O)NC(=O)[C@H](CCCCN)NC(=O)[C@H](CCCCN)NC(=O)CNC(=O)[C@H](Cc1c[nH]cn1)NC(=O)[C@@H](N)CCC(N)=O)C(=O)N[C@H](C(=O)N[C@@H](C)C(=O)N[C@@H](Cc1c[nH]cn1)C(=O)N[C@@H](Cc1ccccc1)C(=O)N[C@@H](CCSC)C(=O)N[C@@H](CCCNC(=N)N)C(=O)N[C@@H](CC(C)C)C(=O)N1CCC[C@H]1C(=O)N[C@@H](CCCCN)C(=O)N[C@@H](C)C(=O)O)[C@@H](C)O` the Kd was 8.67 µM (PCNA; binding, ITC; pH 7.4).
The IC50 of `C[C@H](N)Cn1ncc2ccc3c(c21)CCCO3` is reported as 0.48 µM (ADRB2; ligand displacement, radioligand).
`CCCCOc1ccc(C(=O)CCN2CCCCC2)cc1` has an IC50 of 3.89 µM (Histamine H3 receptor (HRH3, Homo sapiens, UniProt Q9Y5N1); ligand displacement, radioligand).
For `CC(C)C[C@H](NC(=O)[C@H](Cc1ccccc1)NC(=O)c1cnccn1)B(O)O`, the IC50 was greater than 33 µM (Coagulation factor X (F10, Homo sapiens, UniProt P00742); enzyme activity, inhibitor).
`CC[C@H](C)[C@H](NC(=O)[C@H](CCCCN)NC(=O)[C@H](CO)NC(=O)[C@H](CC(=O)O)NC(=O)[C@H](CCCCN)NC(=O)[C@H](CCCCN)NC(=O)CNC(=O)[C@H](Cc1c[nH]cn1)NC(=O)[C@@H](N)CCC(N)=O)C(=O)N[C@H](C(=O)N[C@@H](CC(=O)O)C(=O)N[C@@H](C)C(=O)N[C@@H](Cc1ccccc1)C(=O)N[C@@H](CCSC)C(=O)N[C@@H](CCCNC(=N)N)C(=O)N[C@@H](CC(C)C)C(=O)N1CCC[C@H]1C(=O)N[C@@H](CCCCN)C(=O)N[C@@H](C)C(=O)O)[C@@H](C)O` has a Kd of 126 µM (PCNA; binding, ITC; pH 7.4).
With `C#CCOc1ccc(S(=O)(=O)CC2CS2)cc1` (racemic) the IC50 was 7 µM (MMP2; enzyme activity, inhibitor, fluorescence).
`O=C(CCCCCCNC(=O)c1cnc(N(c2ccccc2)c2ccccc2)nc1)NO` has an IC50 of 0.466 µM (Polyamine deacetylase HDAC10 (HDAC10, Homo sapiens, UniProt Q969S8); enzyme activity, inhibitor, fluorescence).
`CC[C@H](C)[C@H](NC(=O)[C@H](CC(C)C)NC(=O)[C@H](CO)NC(=O)[C@H](CC(=O)O)NC(=O)[C@H](CCCCN)NC(=O)[C@H](CCCCN)NC(=O)CNC(=O)[C@H](Cc1c[nH]cn1)NC(=O)[C@@H](N)CCC(N)=O)C(=O)N[C@H](C(=O)N[C@@H](CC(=O)O)C(=O)N[C@@H](Cc1c[nH]cn1)C(=O)N[C@@H](Cc1ccccc1)C(=O)N[C@@H](CCSC)C(=O)N[C@@H](CCCNC(=N)N)C(=O)N[C@@H](CC(C)C)C(=O)N1CCC[C@H]1C(=O)N[C@@H](CCCCN)C(=O)N[C@@H](C)C(=O)O)[C@@H](C)O` gave a Kd of 4.55 µM (PCNA; binding, ITC; pH 7.4).
The Ki of `CC(C)(C)[C@H](NC(=O)[C@H](CCONC(=N)N)NC(=O)Cc1ccc(CN)cc1)C(=O)N[C@@H](CCCCN)C(=O)NCc1ccc(C(=N)N)cc1` is reported as 18 µM (F10 trypsin-like site; enzyme activity, inhibitor; pH 8).
`CC[C@H](C)[C@H](NC(=O)[C@H](CCCCN)NC(=O)[C@H](CO)NC(=O)[C@H](CC(=O)O)NC(=O)[C@H](CCCCN)NC(=O)[C@H](CCCCN)NC(=O)CNC(=O)[C@H](Cc1c[nH]cn1)NC(=O)[C@@H](N)CCC(N)=O)C(=O)N[C@H](C(=O)N[C@@H](CC(=O)O)C(=O)N[C@@H](Cc1c[nH]cn1)C(=O)N[C@@H](Cc1ccccc1)C(=O)N[C@@H](CCSC)C(=O)N[C@@H](CCCNC(=N)N)C(=O)N[C@@H](CC(C)C)C(=O)N1CCC[C@H]1C(=O)N[C@@H](CCCCN)C(=O)N[C@@H](C)C(=O)O)[C@@H](C)O` gave a Kd of 3.28 µM (PCNA; binding, ITC; pH 7.4).
With `O=C(N[C@H](C(=O)O)C1CCCCC1)c1cc(-c2c(F)cccc2F)n(-c2ccnc3cc(Cl)ccc23)n1` the Kb was greater than 10 µM (Ntsr1; calcium signal, antagonist, fluorescence).
`CC[C@H](C)[C@H](NC(=O)[C@H](CCCCN)NC(=O)[C@H](CO)NC(=O)[C@H](CC(=O)O)NC(=O)[C@H](CCCCN)NC(=O)[C@H](CCCCN)NC(=O)CNC(=O)[C@H](Cc1c[nH]cn1)NC(=O)[C@@H](N)CCC(N)=O)C(=O)N[C@H](C(=O)N[C@@H](CC(=O)O)C(=O)N[C@@H](Cc1c[nH]cn1)C(=O)N[C@@H](C)C(=O)N[C@@H](CCSC)C(=O)N[C@@H](CCCNC(=N)N)C(=O)N[C@@H](CC(C)C)C(=O)N1CCC[C@H]1C(=O)N[C@@H](CCCCN)C(=O)N[C@@H](C)C(=O)O)[C@@H](C)O` has a Kd of 41.3 µM (PCNA; binding, ITC; pH 7.4).
For `COc1cccc2c1C(=O)c1c(O)c3c(c(O)c1C2=O)C[C@@](O)(C(=O)CO)C[C@@H]3O[C@H]1C[C@H](N)[C@H](O)[C@H](C)O1`, the Ki was 101 µM (Ileal sodium/bile acid cotransporter (SLC10A2, Homo sapiens, UniProt Q12908); transporter uptake, inhibitor).
